The values that follow come from ChEMBL document CHEMBL1123247, “Nucleoside conjugates. 7. Synthesis and antitumor activity of 1-beta-D-arabinofuranosylcytosine conjugates of ether lipids” (J Med Chem, 1986).

In assay [1] the test system is L1210. Nature of the assay: Antitumor activity against the ip implanted L1210 leukemia in mice expressed as optimal dose (1-5qd treatment schedule) required to produce greatest increase in life span was determined. The assay is classed as functional, Mus musculus. Summed up: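 DBA/2J mice, groups of 6 (23-28 g), were inoculated ip with 1 × 10^6 L1210 cells on day 0. Dosing was ip from 24 h, in 0.9% NaCl with 0.5% Tween-80 (sonicated solution or suspension). Mice were observed daily until death or day 45. Median survival T/C followed NCI protocols, and ILS = (T/C − 1) × 100. Active range means doses giving ILS ≥25%; optimal dose means greatest ILS.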

Assay [2] concerns L1210. Put plainly: Antitumor activity was determined against the ip implanted L1210 leukemia in mice by 45-day survivors in mice at 128 and 262 mg/kg (treatment of 1qd schedule) dosage. Type of assay: functional, Mus musculus. Conditions: route intraperitoneal. Summed up:
(§1)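 DBA/2J mice in groups of 6 (wt 23-28 g) were inoculated ip with 1×10^6 L1210 cells on day 0. Dosing was ip from 24 h, in 0.9% NaCl with 0.5% Tween-80 (conjugates sonicated), across a range of doses. Mice were observed daily until death or 45 days. Median T/C was computed from survivors per NCI protocols, and ILS = (T/C − 1)×100.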

The test system of assay [3] is L1210. Put plainly: Antitumor activity was determined against the ip implanted L1210 leukemia in mice by range in survival days at 32 and 66 mg/kg (treatment of 1-5qd schedule) dosage; Range is 10-12. Type of assay: functional, Mus musculus. Conditions: route intraperitoneal. Summed up:
(§2)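 DBA/2J mice, 23-28 g, in groups of 6, were inoculated ip with 1×10^6 L1210 cells on day 0. Dosing was ip starting 24 h later on the stated daily schedules. Conjugates were given as sonicated solutions and reference prodrugs as suspensions in 0.9% NaCl with 0.5% Tween-80. Mice were observed daily until death or 45 days. Median survival T/C was calculated from survivors per NCI protocols.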

For assay [4], the system named is L1210. Nature of the assay: Antitumor activity was determined against the ip implanted L1210 leukemia in mice by change in […] at 32 and 66 mg/kg (treatment of 1-5qd schedule) dosage. The assay is classed as functional, Mus musculus. Conditions: route intraperitoneal. Summed up: (§3)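 DBA/2J mice, 6 per group (wt 23-28 g), inoculated ip with 1×10^6 L1210 cells on day 0. Treatment was given ip in 0.9% NaCl with 0.5% Tween-80, starting 24 h later. Weight change was taken on day 8. Mice were observed daily until death or 45 days. Median survival T/C and %ILS = (T/C − 1) × 100 came from survivors per NCI protocols, and 45-day survivors were counted.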

For assay [5], the system named is L1210. Nature of the assay: Antitumor activity was determined against the ip implanted L1210 leukemia in mice by range in survival days at 128 and 262 mg/kg (treatment of 1qd schedule) dosage; Range is 7-8. Conditions: route intraperitoneal. Type of assay: functional, Mus musculus. The method, boiled down:
as §2

Assay [6] deals with L1210. Put plainly: Antitumor activity was determined against the ip implanted L1210 leukemia in mice by percent increase in life span at 32 and 66 mg/kg (treatment of 1-5qd schedule) dosage. Type of assay: functional, Mus musculus. Conditions: route intraperitoneal. Summed up:
as §1

Assay [7] relates to L1210. Nature of the assay: Antitumor activity was determined against the ip implanted L1210 leukemia in mice by 45-day survivors in mice at 32 and 66 mg/kg (treatment of 1-5qd schedule) dosage. Type of assay: functional, Mus musculus. Conditions: route intraperitoneal. Summed up: as §1
Assay [8] has as its system L1210. Put plainly: Antitumor activity was determined against the ip implanted L1210 leukemia in mice by change in […] at 128 and 262 mg/kg (treatment of 1qd schedule) dosage. Conditions: route intraperitoneal. The assay is classed as functional, Mus musculus. The method, boiled down:
as §3

In assay [9] the test system is L1210. Put plainly: Antitumor activity was determined against the ip implanted L1210 leukemia in mice by percent median survival rate (treated/control) at 32 and 66 mg/kg (treatment of 1-5qd schedule) dosage; Range is 11.0/8.0. Type of assay: functional, Mus musculus. Conditions: route intraperitoneal. Summed up: as §2
In assay [10] the test system is L1210. Put plainly: Antitumor activity was determined against the ip implanted L1210 leukemia in mice by percent increase in life span at 128 and 262 mg/kg (treatment of 1qd schedule) dosage. Type of assay: functional, Mus musculus. Conditions: route intraperitoneal. The method, boiled down:
as §1

The test system of assay [11] is L1210. Nature of the assay: Antitumor activity was determined against the ip implanted L1210 leukemia in mice by median survival time at 128 and 262 mg/kg (treatment of 1qd schedule) dosage; 8.0/8.0. Conditions: route intraperitoneal.
In assay [12] the test system is L1210. Put plainly: Antitumor activity was determined against the ip implanted L1210 leukemia in mice by change in […] at 26 and 51 mg/kg (treatment of 1-5qd schedule) dosage. The assay is classed as functional, Mus musculus. Conditions: route intraperitoneal. The method, boiled down: as §3
For assay [13], the system named is L1210. Nature of the assay: Antitumor activity was determined against the ip implanted L1210 leukemia in mice by percent increase in life span at 26 and 51 mg/kg (treatment of 1-5qd schedule) dosage. The assay is classed as functional, Mus musculus. Conditions: route intraperitoneal. The method, boiled down:
as §1

The subject of assay [14] is L1210. Put plainly: Antitumor activity was determined against the ip implanted L1210 leukemia in mice by change in […] at 131 and 258 mg/kg (treatment of 1qd schedule) dosage. Conditions: route intraperitoneal. The assay is classed as functional, Mus musculus. The method, boiled down: as §3
Assay [15] deals with L1210. Put plainly: Antitumor activity was determined against the ip implanted L1210 leukemia in mice by 45-day survivors in mice at 131 and 258 mg/kg (treatment of 1qd schedule) dosage. The assay is classed as functional, Mus musculus. Conditions: route intraperitoneal. Summed up: as §1
Assay [16] has as its system L1210. Put plainly: Antitumor activity was determined against the ip implanted L1210 leukemia in mice by range in survival days at 131 and 258 mg/kg (treatment of 1qd schedule) dosage; Range is 8-9. The assay is classed as functional, Mus musculus. Conditions: route intraperitoneal. The method, boiled down: as §2
Assay [17] concerns L1210. Put plainly: Antitumor activity was determined against the ip implanted L1210 leukemia in mice by 45-day survivors in mice at 26 and 51 mg/kg (treatment of 1-5qd schedule) dosage. Type of assay: functional, Mus musculus. Conditions: route intraperitoneal. Summed up:
as §1

Assay [18] concerns L1210. Put plainly: Antitumor activity was determined against the ip implanted L1210 leukemia in mice by percent increase in life span at 131 and 258 mg/kg (treatment of 1qd schedule) dosage. Conditions: route intraperitoneal. The assay is classed as functional, Mus musculus. Summed up:
as §1

Assay [19] deals with L1210. Put plainly: Antitumor activity was determined against the ip implanted L1210 leukemia in mice by median survival time at 131 adn 258 mg/kg (treatment of 1qd schedule) dosage; 8.0/8.0. Conditions: route intraperitoneal.
In assay [20] the test system is L1210. Nature of the assay: Antitumor activity was determined against the ip implanted L1210 leukemia in mice by range in survival days at 26 and 51 mg/kg (treatment of 1-5qd schedule) dosage; Range is 11-12. The assay is classed as functional, Mus musculus. Conditions: route intraperitoneal. Summed up: as §2
For assay [21], the system named is L1210. Nature of the assay: Antitumor activity was determined against the ip implanted L1210 leukemia in mice by median survival time at 26 and 51 mg/kg (treatment of 1-5qd schedule) dosage; 11.0/8.0. Conditions: route intraperitoneal.

The structures appear in SMILES notation. “And” between values parts separate entries of the source, which are not always exact repeats. Identical values can stand only once.

In the case of `CCCCCCCCCCCCCCCCCCOCC(COP(=O)(O)O)OC(=O)CCCCCCCCCCCCCCC.Nc1ccn([C@@H]2O[C@H](COP(=O)(O)O)[C@@H](O)[C@@H]2O)c(=O)n1` (racemic), the Optimal dose in the assay on L1210 [1] was 32 mg and 66 mg. For the same compound, the Survivors in the assay with L1210 [2] and in the assay with L1210 [7] was 0 each time. Also, the Range stood at 10 in the assay with L1210 [3] and 7 in the assay with L1210 [5]. Also, the Weight change in the assay with L1210 [4] was found to be 3.5 g mouse-1; with L1210 [8], 3.2 g mouse-1. Moreover, the figures for the ILS in the assay with L1210 [6] and in the assay on L1210 [10] were 38 and 0, respectively. Also, the results for the median survival time with L1210 [9] and in the assay with L1210 [11] were 11 days and 8 days, respectively.
As for `CCCCCCCCCCCCCCCCOCC(COP(=O)(O)O)OC(=O)CCCCCCCCCCCCCCC.Nc1ccn([C@@H]2O[C@H](COP(=O)(O)O)[C@@H](O)[C@@H]2O)c(=O)n1` (racemic), the Optimal dose in the assay with L1210 [1] is 26 mg and 51 mg. In addition, the Weight change in the assay on L1210 [12] was 1.1 g mouse-1; in the assay on L1210 [14], -0.8 g mouse-1. The ILS in the assay on L1210 [13] was 38; in the assay on L1210 [18], 0. The Survivors with L1210 [15] and in the assay with L1210 [17] was 0 each time. The results for the Range in the assay with L1210 [16] and with L1210 [20] were 8 and 11, respectively. In addition, the figures for the median survival time with L1210 [19] and with L1210 [21] were 8 days and 11 days, respectively.
